Screening data as filed in PubChem.
An excerpt weighted towards active compounds, which were near 4.6% of everything screened.
NALP1 yeast inh: NALP1 inflammasome inhibitors in reconstituted yeast, colorimetric, S. cerevisiae, triplicate retest. AID 2071, 2009. inhibition, % at 10 µM. 280,000 compounds, 0.61% hits. S. cerevisiae NALP1/ASC/caspase-1 growth, X-gal OD620, 72 h; in the data active = inhibition mostly above about 24%, no sharp cut-off; inactive = mostly below about 32%
ALR inh: inhibitors of human ALR sulfhydryl oxidase, primary screen, biochemical, H2O2 detection, HRP-luminol luminescence, single point. inhibition, % (concentration not given with the values). FAD-linked sulfhydryl oxidase ALR (Homo sapiens), P55789. AID 485317, 2010. purified ALR, DTT oxidation. 290,000 compounds, 3.8% hits;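 active = mean replicate inhibition above about 79%, with every replicate also reaching it, limit read from the data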
NLRP3 yeast inh: NALP3 inflammasome inhibitors in reconstituted yeast, primary screen, luminescence, uHTS; Yeast reconstituted NLRP3/ASC/caspase-1, beta-gal luminescence, 24 h; inhibition, % at 10 µM; 330,000 compounds, 0.39% hits; AID 2825, 2010;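 active = inhibition of 50% or more; inactive = inhibition below 50%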;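 note: plate controls were induced DMSO wells for no effect and uninduced yeast grown without galactose for full effect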
Arr AP2 block: inhibitors of beta-arrestin/AP2 binding, primary screen, biochemical, GPCR trafficking, flow cytometry; beta-arrestin 1 C-terminal peptide binding to AP2 beta2-adaptin appendage (human); FITC-arrestin peptide / GST-AP2 beads; AP2 beta2 appendage carries R879A mutation; inhibition, % at 10 µM; 340,000 compounds, 0.31% hits; AID 504490, 2011;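 active = inhibition above a set limit, near 3 SD of compounds lacking own fluorescence, cut at about 54% in these data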;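 note: plate controls were DMSO wells for no effect and 5 µM unlabelled arrestin peptide for full effect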
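Assay system: GST-AP2 R879A bound to glutathione beads, E. coli-expressed; Medium: PBS with 0.05% Tween 20 and 0.1% BSA; Also added: fluorescein-tagged arrestin peptide at 50 nM final; Timing: 12 min plus 1 h, RT; Measured by: flow cytometry, FL1 (488/535 nm); Evaluation: percent drop in bead-associated FITC signal.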
Pemphigus Ab inh: inhibitors of pemphigus antibody binding to DSG3, primary screen, biochemical, bead-based, flow cytometry, scFv-GFP; 310,000 compounds, 0.48% hits; AID 588358, 2011; binding (percent of control), % at 10 µM; DSG3-coupled beads, scFv-anti-DSG3-GFP binding; active compounds read low; Desmoglein-3 (Homo sapiens), P32926;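 active = binding more than 3 SD below its plate's average and above zero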;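 note: hits lower antibody fragment binding to DSG3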
Target sequence (P32926 whole entry, looked up, the tested form may be a part): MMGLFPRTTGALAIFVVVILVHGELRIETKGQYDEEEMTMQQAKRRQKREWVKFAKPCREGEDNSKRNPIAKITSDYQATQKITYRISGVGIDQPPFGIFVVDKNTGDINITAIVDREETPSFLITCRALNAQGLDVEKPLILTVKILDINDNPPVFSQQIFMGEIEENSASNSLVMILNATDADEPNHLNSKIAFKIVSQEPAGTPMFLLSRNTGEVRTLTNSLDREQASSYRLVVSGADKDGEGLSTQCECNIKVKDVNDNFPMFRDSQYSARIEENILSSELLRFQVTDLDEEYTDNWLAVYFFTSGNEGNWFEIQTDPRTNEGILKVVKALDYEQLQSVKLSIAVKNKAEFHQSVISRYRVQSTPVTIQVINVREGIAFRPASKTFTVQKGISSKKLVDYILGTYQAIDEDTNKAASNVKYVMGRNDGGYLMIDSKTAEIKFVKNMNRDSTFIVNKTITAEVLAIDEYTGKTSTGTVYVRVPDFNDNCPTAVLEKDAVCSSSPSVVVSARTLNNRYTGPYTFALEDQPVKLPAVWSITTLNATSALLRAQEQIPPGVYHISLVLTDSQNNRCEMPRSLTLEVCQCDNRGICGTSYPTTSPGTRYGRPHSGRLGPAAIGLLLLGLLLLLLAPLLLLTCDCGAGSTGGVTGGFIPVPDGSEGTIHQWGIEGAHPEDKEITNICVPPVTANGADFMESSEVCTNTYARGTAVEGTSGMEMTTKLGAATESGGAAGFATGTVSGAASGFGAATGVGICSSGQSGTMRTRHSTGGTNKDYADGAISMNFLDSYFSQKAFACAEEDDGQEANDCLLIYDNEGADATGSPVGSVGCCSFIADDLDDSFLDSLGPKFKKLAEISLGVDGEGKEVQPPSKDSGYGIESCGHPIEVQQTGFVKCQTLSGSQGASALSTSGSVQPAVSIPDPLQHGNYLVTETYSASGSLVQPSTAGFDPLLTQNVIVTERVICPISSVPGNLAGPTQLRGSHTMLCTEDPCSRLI
PolyA inhibitor: polyadenylation inhibitors in yeast reporter cells, primary screen, luminescence, S. cerevisiae; S. cerevisiae SKY197-pL101 polyadenylation reporter, beta-gal luminescence; efflux-impaired pdr1/pdr3 knockout yeast; score 100 = 6 SD above DMSO; activity score, % at 12 µM; 300,000 compounds, 0.02% hits; AID 1875, 2009;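 active = lowest replicate activity score at least 50, where 100 means six control SD above control mean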;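 note: yeast exposed to compound for 9 h at 30 °C; higher score means more reporter readthrough which indicates perturbed polyadenylation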
Arr AP2 CP1: inhibitors of arrestin peptide binding to AP2, confirmation, biochemical, cherry pick 1, flow cytometry beads | inhibition, % at 10 µM | shares compounds with Arr AP2 block | 1,300 compounds, 2% hits | GST-AP2 beads, FITC arrestin peptide binding; GST-fused beta2-adaptin appendage, R879A mutant;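 active = inhibition above a set limit, roughly 3 SD of non-fluorescent compound noise, cut at about 38% in these data; inactive = inhibition at or below that limit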;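 note: loss of bead fluorescence from 50 nM FITC arrestin peptide bound to appendage; 0% = negative control wells and 100% = excess unlabelled arrestin peptide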
GST GSH counter: GST-fluorescein capture on glutathione beads, confirmation, artefact control for arrestin-AP2 inhibitor project, biochemical, cherry pick 1, flow cytometry. shares compounds with Arr AP2 block. GST-fluorescein binding to GSH beads, fluorescence, counter-screen. inhibition, % at 10 µM. 1,300 compounds, 2% hits. AID 588338, 2011;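 active = inhibition above 50%, about 3 SD of the inhibition seen with non-fluorescent compounds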;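 note: fluorescein maleimide labelled GST captured on 4 micron glutathione beads; higher means more loss of bead fluorescence from quenching or blocked binding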
* = called active by the depositor; / = no result shown.

SMILES | NALP1 yeast inh | ALR inh | NLRP3 yeast inh | Arr AP2 block | Pemphigus Ab inh | PolyA inhibitor | Arr AP2 CP1 | GST GSH counter
CC(=O)Nc1cccc(-c2nn[nH]n2)c1 | / | / | 19 | -2 | 100 | 8 | / | /
O=C(O)c1ccccc1NS(=O)(=O)c1ccc(NNC(=S)Nc2ccc(OC(F)F)cc2)c([N+](=O)[O-])c1 | 8 | / | / | 62* | 98 | -12 | -2 | -5
COc1ccc(N2CCN(C(=O)c3ccc(S(=O)(=O)NCc4ccco4)cc3)CC2)cc1 | / | / | 9 | 0 | / | / | -5 | -8
O=CN/C=C/c1cccc(O)c1 | / | / | / | -9 | 87 | / | / | /
CCc1ccc(-c2nc(CN3CCCC(C(=O)NCCc4ccc(OC)c(OC)c4)C3)c(C)o2)cc1 (stereo unspecified) | 12 | / | 0 | -7 | 105 | 23 | / | /
COc1ccc(Cl)cc1NC(=O)CN(C)C(=O)c1ccc(-n2cncn2)cc1 | / | 0 | 3 | -9 | / | / | / | /
CC(=O)N/N=C\c1ccccc1OC/C=C/c1ccccc1 | 4 | -13 | -2 | 58* | 113 | 20 | -12 | -5
Cc1ccc(S(=O)(=O)N2CCCCC2)cc1NC(=O)c1ccncc1 | / | / | 8 | 5 | 105 | / | 4 | 1
COC(=O)c1nc(-c2ccc(C)cc2)oc1N(C)C | 16 | 55 | 31 | 59* | 93 | 4 | 10 | 11
COc1ccc(CN2CCN(C(=O)c3ccc(S(=O)(=O)NCc4ccco4)cc3)CC2)cc1F | / | / | 8 | -6 | 105 | / | 0 | -10
NS(=O)(=O)c1ccc(N/N=C/c2ccc(C(=O)O)cc2)c([N+](=O)[O-])c1 | 17 | -5 | 16 | 2 | 89 | -2 | / | /
CCc1ccc(CN(C)C(=O)c2cc(S(=O)(=O)N3CCOCC3)ccc2N2CCCC2)cc1 | / | -17 | 18 | -4 | 103 | -5 | -15 | -4
CCn1c(-c2cc(-c3ccc(C)cc3)nc3ccccc23)n[nH]c1=S | 5 | / | 40 | -46 | 97 | -7 | / | /
CCNc1nc(NCC)n2c(SCC(=O)Nc3cccc(Cl)c3)nnc2n1 | / | -5 | 13 | 59* | 100 | -3 | -8 | 2
NC(=O)C[n+]1cccc(C(=O)Nc2ccccc2)c1 | 3 | -8 | 10 | 66* | 111 | 18 | -19 | -6
COc1ccc(C(=O)NCc2ccc(F)cc2)cc1S(=O)(=O)N1CCCC1 | / | / | 18 | 9 | 104 | / | / | /
C=C1CCc2c([nH]c3ccc(OCC(C)C)cc23)C1=O | 10 | -24 | 7 | -3 | 88 | -50 | / | /
CN(C)c1ccc(NC(=O)COC(=O)Cn2nnc3ccccc32)cc1 | 24 | 99* | -4 | 61* | 136 | 6 | -5 | -9
C[C@H](CO)N1C[C@H](C)[C@@H](CN(C)S(C)(=O)=O)Oc2ccc(NC(=O)c3ccncc3)cc2C1=O | / | -6 | 10 | 2 | 104 | / | / | /
O=C(O)CCC(=O)c1cccc2ccccc12 | 18 | -2 | -3 | -6 | 106 | 24 | / | /
CCN1CCN(S(=O)(=O)c2ccc(OC)c(NC(=O)c3ccccc3)c2)CC1 | 10 | -2 | -10 | 3 | / | -8 | 4 | -2
C[C@@H]1CCCCO[C@@H](CN(C)S(C)(=O)=O)[C@@H](C)CN([C@H](C)CO)C(=O)c2cc(N(C)C)ccc2O1 | / | / | / | / | 98 | / | / | /
Cc1cc(C)cc(OCC(=O)Nc2ccc3c(c2)C(=O)c2ccccc2C3=O)c1 | 8 | -15 | 22 | 97* | 110 | 10 | 6 | 6
Cc1cc(NC(=O)c2cccs2)n(-c2nc3ccccc3[nH]2)n1 | 32 | -3 | 27 | 76* | 89 | -5 | -7 | 3
Cc1ccc2occ(/C=N/NC(=O)c3ccc(Cl)cc3)c(=O)c2c1 | 6 | -1 | 10 | 4 | 103 | 7 | / | /
SMILES | NALP1 yeast inh | ALR inh | NLRP3 yeast inh | Arr AP2 block | Pemphigus Ab inh | PolyA inhibitor | Arr AP2 CP1 | GST GSH counter
O=C(NCC1COc2ccccc2O1)c1ccc(NC(=O)C(c2ccccc2)c2ccccc2)cc1 (stereo unspecified) | 35 | -7 | 6 | 99* | 102 | 12 | 35 | 5
O/N=C\c1cnc(N2CCN(c3ccccc3)CC2)s1 | 6 | 55 | 5 | 0 | 92 | -14 | / | /
C[C@@H]1CN([C@@H](C)CO)C(=O)CCCn2nncc2CO[C@H]1CN(C)S(=O)(=O)c1ccc(-n2cccn2)cc1 | / | / | / | / | 98 | / | / | /
Cc1ccc(NC(=O)Nc2cnccn2)cc1 | 3 | 14 | 19 | 45 | 105 | -12 | -8 | 10
CCC(C(=O)Nc1ccc2c(c1)OCCO2)n1c(=O)[nH]c2ccccc2c1=O (stereo unspecified) | -1 | -3 | 7 | 21 | 99 | 9 | -3 | -2
Cn1c(=O)[nH]c(=O)c2c1nc(N1CCCCCC1)n2Cc1cccc2ccccc12 | 1 | -4 | 10 | 100* | 110 | 2 | 2 | -10
O=c1[nH]nc(SCc2nc3ccccc3s2)n1C1CC1 | 2 | -12 | 8 | 8 | 98 | -6 | / | /
CC(C)(C)NC(=O)NC(=O)CN1CCCCCCC1 | 4 | / | 17 | 62* | 104 | -29 | -12 | -4
Cc1ccc(N2C(=N)/C(=C3/Nc4ccccc4S3)C(c3ccccc3)C2=O)cc1 (stereo unspecified) | 48 | 41 | / | 56* | 130 | / | 1 | -3
Cc1cccc2cc(CN(CC3CCCO3)C(=O)NC3CCCCC3)c(=O)[nH]c12 (stereo unspecified) | 10 | 14 | 11 | -6 | / | -3 | 0 | -4
COc1cc2c(cc1NC(=O)C(C)Sc1ccc(NC(C)=O)cc1)oc1ccccc12 (stereo unspecified) | 21 | / | 18 | 0 | 103 | -7 | 2 | -7
COc1ccc(OCC(=O)Nc2cc3oc4ccccc4c3cc2OC)cc1 | 12 | -4 | 5 | 28 | 93 | -2 | 1 | 19
Cc1cc(OCC(=O)N2CCN(c3ccccn3)CC2)cc(C)c1Br | 12 | -4 | 13 | -2 | 105 | -14 | / | /
